ChEMBL document CHEMBL1165965, “Synthesis and structure-activity relationships of 1,2,3,4-tetrahydropyrido[2,3-b]pyrazines as potent and selective inhibitors of the anaplastic lymphoma kinase” (Bioorg Med Chem, 2010)

Tests used:
[1] = target: MAP kinase-interacting serine/threonine-protein kinase 1 (Homo sapiens) (UniProt Q9BUB5); assay: Inhibition of MKNK1 at 1 uM
[2] = target: Activated CDC42 kinase 1 (Homo sapiens) (UniProt Q07912); assay: Inhibition of TNK2 at 1 uM
Method in brief: (§1)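 Single-concentration screen on the Ambit KINOMEscan platform, run against a panel of 250–400 kinases. Per-kinase inhibition was also summarized as S(90), the fraction of kinases inhibited by more than 90%.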

[3] = target: Serine/threonine-protein kinase 26 (Homo sapiens) (UniProt Q9P289); assay: Inhibition of MST4 at 1 uM
Serine/threonine-protein kinase 26 (Homo sapiens), sequence (Q9P289 2-416 limits assumed): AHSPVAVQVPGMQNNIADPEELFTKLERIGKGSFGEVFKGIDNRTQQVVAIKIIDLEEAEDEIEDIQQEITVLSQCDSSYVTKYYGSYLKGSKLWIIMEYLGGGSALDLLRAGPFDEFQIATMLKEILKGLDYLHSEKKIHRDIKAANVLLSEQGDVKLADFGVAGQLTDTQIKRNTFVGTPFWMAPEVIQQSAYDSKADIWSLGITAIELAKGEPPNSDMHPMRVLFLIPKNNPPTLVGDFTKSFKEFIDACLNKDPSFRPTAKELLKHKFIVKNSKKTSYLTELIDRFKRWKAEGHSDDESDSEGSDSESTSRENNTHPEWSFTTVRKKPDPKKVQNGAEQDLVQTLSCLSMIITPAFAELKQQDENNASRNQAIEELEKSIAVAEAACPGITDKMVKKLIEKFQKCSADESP

[4] = tested on: eIF-2-alpha kinase GCN2 (Homo sapiens), Q9P2K8 [S808G]; assay: Inhibition of GCN2 domian 2 S808G mutant at 1 uM; method in brief: as §1
eIF-2-alpha kinase GCN2 (Homo sapiens), Q9P2K8 [S808G], sequence (Q9P2K8 whole entry S808G): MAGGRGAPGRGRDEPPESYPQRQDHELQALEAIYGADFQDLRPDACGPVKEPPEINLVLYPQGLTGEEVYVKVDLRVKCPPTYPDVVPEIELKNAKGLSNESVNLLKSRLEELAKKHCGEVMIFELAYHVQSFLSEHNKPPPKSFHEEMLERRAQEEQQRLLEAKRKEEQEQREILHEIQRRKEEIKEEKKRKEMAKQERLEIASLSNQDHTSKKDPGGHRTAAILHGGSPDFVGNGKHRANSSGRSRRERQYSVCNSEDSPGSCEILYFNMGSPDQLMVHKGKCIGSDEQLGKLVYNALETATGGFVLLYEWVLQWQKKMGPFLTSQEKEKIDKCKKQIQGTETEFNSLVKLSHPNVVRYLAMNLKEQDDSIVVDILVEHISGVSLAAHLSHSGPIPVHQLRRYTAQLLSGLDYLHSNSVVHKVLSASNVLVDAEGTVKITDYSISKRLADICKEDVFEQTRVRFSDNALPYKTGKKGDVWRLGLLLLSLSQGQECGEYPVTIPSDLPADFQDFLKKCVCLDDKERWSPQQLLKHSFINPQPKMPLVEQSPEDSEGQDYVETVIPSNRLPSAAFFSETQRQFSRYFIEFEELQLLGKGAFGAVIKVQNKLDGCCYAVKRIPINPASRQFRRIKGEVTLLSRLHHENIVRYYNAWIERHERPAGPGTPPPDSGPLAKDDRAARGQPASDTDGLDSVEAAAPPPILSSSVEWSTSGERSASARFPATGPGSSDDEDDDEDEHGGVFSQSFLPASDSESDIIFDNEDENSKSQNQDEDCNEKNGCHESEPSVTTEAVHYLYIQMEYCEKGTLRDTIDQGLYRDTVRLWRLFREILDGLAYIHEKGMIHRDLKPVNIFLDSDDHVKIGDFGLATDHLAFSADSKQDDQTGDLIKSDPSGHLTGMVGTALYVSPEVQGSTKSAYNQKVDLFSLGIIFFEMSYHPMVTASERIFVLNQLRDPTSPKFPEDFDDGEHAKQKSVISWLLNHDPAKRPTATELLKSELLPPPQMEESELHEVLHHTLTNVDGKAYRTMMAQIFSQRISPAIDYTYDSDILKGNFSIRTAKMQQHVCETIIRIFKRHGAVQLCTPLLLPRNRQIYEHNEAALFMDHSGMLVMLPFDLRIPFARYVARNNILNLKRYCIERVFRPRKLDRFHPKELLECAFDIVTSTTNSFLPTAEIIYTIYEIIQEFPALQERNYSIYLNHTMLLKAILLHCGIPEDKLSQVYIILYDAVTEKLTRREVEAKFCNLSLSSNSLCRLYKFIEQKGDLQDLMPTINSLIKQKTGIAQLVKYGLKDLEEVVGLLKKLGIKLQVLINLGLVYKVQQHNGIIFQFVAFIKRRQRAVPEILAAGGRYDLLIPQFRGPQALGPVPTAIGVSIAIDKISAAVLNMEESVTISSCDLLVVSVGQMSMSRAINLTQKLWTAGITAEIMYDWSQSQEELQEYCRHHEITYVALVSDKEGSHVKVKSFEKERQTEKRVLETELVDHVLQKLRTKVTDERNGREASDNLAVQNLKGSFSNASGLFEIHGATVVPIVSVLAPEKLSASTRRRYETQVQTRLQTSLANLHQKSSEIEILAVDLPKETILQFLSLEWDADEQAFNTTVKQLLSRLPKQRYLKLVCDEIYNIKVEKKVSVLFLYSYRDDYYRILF

[5] = target: Tyrosine-protein kinase ABL2 (Homo sapiens) (UniProt P42684); assay: Inhibition of ABL2 at 1 uM
Tyrosine-protein kinase ABL2 (Homo sapiens), sequence (P42684 whole entry): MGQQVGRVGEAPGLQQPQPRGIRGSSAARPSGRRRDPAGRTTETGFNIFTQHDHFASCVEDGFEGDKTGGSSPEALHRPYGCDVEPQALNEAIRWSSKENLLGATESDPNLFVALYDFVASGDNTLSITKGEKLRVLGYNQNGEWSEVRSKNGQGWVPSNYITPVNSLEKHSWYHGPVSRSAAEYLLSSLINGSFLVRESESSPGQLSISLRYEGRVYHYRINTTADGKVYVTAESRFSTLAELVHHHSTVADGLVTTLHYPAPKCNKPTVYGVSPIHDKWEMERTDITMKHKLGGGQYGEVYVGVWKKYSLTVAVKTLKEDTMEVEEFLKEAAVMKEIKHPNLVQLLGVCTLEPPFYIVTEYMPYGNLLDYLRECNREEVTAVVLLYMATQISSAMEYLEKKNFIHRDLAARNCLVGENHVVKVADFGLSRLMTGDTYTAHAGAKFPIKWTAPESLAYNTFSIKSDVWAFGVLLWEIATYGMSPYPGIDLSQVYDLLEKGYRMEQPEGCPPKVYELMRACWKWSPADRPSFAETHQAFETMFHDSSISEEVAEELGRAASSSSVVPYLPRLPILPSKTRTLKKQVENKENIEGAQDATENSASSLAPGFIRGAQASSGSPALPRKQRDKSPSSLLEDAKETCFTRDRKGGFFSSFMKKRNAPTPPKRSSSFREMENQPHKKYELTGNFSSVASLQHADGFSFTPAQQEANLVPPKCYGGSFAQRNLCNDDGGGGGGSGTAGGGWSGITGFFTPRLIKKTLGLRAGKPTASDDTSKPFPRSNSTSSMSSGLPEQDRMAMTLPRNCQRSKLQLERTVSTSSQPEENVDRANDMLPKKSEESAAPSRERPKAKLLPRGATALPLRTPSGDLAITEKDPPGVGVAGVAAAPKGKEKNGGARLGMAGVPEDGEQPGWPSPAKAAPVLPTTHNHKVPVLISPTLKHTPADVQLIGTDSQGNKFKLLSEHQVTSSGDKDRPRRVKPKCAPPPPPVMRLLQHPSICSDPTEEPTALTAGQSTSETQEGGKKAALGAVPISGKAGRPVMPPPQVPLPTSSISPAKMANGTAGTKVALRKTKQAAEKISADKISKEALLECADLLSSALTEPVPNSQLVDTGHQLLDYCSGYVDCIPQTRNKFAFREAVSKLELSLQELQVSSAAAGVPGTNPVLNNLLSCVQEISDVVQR
Method in brief: (§2)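 Ambit KINOMEscan screen at a single concentration across a 250–400 kinase panel, recorded as percent inhibition. Selectivity was expressed as S(90), the fraction of kinases inhibited >90%.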

[6] = target: T1, Mitogen-activated protein kinase kinase kinase kinase 2 (Homo sapiens) (UniProt Q12851); assay: Inhibition of MAP4K2 at 1 uM
T1 sequence (whole entry): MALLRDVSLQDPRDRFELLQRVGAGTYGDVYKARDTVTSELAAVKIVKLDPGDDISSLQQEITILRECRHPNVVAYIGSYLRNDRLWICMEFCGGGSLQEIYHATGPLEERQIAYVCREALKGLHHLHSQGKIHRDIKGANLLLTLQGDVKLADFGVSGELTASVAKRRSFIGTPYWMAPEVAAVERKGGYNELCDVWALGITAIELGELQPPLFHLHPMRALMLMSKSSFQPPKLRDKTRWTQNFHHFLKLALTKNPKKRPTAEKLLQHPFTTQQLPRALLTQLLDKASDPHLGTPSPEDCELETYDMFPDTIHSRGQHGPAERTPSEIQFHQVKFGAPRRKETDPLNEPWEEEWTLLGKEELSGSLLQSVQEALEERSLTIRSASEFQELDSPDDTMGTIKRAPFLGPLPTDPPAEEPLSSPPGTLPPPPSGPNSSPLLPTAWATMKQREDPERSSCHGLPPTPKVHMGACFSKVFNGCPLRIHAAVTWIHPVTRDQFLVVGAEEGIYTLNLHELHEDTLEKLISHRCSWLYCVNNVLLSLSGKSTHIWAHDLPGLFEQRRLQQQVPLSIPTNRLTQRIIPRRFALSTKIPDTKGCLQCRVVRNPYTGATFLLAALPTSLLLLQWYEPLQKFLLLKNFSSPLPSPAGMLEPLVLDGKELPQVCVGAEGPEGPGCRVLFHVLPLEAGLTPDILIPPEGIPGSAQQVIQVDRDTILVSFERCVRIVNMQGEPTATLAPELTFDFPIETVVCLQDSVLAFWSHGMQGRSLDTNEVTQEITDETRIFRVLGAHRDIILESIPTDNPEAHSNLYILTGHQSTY

[7] = tested on: Epidermal growth factor receptor (Homo sapiens), P00533 [G719C]; assay: Inhibition of EGFR G719C mutant at 1 uM; type: protein assay
Method in brief: (§3)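 Single-concentration screen using Ambit Bioscience KINOMEscan technology across a panel of 250–400 kinases. Per-kinase inhibition from this screen was summarized as S(90), the fraction of kinases inhibited by more than 90%.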

[8] = target: Ribosomal protein S6 kinase alpha-5 (Homo sapiens) (UniProt O75582); assay: Inhibition of RPS6KA5 N-terminal domain1 at 1 uM
Ribosomal protein S6 kinase alpha-5 (Homo sapiens), sequence (O75582 whole entry, looked up, the tested form may be a part): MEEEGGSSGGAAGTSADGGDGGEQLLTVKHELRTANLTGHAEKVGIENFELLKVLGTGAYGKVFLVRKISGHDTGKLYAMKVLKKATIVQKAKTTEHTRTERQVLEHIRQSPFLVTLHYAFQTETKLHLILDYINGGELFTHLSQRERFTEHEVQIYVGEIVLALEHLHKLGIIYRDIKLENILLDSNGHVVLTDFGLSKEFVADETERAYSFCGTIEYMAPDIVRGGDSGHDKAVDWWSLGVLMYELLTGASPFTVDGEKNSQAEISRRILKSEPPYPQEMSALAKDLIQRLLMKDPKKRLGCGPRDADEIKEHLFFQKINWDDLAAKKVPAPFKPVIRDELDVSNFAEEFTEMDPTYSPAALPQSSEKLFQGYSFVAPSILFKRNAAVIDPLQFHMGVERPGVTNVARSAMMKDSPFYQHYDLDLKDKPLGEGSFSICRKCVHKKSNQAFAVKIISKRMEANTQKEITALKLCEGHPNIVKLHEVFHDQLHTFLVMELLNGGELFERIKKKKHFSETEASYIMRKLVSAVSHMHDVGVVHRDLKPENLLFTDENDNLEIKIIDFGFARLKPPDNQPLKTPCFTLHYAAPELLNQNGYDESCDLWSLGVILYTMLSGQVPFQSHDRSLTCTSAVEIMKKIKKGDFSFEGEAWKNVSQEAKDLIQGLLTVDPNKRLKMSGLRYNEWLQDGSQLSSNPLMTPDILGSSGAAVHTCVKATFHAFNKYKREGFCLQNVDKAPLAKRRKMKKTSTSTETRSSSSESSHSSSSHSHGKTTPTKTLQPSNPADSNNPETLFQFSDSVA

[9] = target: Death-associated protein kinase 2 (Homo sapiens) (UniProt Q9UIK4); assay: Inhibition of DAPK2 at 1 uM; method in brief: as §3
[10] = target: RAC-gamma serine/threonine-protein kinase (Homo sapiens) (UniProt Q9Y243); assay: Inhibition of AKT3 at 1 uM; method in brief: as §2
[11] = target: Phosphatidylinositol 4-phosphate 3-kinase C2 domain-containing subunit beta (Homo sapiens) (UniProt O00750); assay: Inhibition of PIK3C2B at 1 uM
[12] = target: T2, Dual specificity protein kinase TTK (Homo sapiens) (UniProt P33981); assay: Inhibition of TTK at 1 uM
T2 sequence (whole entry): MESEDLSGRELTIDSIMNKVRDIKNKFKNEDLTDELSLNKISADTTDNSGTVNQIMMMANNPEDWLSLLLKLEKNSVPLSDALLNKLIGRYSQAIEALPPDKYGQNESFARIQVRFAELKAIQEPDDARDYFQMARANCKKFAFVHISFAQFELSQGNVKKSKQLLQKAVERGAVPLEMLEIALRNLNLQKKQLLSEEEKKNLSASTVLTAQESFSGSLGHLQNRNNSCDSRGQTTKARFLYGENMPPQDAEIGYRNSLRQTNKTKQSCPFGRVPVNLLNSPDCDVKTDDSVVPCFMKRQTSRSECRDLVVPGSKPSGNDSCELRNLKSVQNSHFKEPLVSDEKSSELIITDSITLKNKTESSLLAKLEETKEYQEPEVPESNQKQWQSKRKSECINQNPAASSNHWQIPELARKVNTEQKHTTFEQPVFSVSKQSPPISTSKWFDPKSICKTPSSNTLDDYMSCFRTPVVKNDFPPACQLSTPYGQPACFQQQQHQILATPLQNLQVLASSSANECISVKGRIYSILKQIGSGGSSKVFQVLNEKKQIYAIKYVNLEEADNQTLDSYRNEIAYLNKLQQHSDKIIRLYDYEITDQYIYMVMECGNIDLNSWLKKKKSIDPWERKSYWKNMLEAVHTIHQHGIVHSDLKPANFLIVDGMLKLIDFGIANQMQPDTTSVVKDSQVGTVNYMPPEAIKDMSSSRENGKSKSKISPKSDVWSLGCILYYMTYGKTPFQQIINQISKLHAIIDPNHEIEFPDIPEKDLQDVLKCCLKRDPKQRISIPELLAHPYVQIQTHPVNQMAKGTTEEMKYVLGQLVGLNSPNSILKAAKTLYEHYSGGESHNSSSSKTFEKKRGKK

[13] = target: Cyclin-dependent kinase 2 (Homo sapiens) (UniProt P24941); assay: Inhibition of CDK2 at 1 uM; method in brief: as §2

Activated CDC42 kinase 1 (Homo sapiens), sequence (Q07912 whole entry, looked up): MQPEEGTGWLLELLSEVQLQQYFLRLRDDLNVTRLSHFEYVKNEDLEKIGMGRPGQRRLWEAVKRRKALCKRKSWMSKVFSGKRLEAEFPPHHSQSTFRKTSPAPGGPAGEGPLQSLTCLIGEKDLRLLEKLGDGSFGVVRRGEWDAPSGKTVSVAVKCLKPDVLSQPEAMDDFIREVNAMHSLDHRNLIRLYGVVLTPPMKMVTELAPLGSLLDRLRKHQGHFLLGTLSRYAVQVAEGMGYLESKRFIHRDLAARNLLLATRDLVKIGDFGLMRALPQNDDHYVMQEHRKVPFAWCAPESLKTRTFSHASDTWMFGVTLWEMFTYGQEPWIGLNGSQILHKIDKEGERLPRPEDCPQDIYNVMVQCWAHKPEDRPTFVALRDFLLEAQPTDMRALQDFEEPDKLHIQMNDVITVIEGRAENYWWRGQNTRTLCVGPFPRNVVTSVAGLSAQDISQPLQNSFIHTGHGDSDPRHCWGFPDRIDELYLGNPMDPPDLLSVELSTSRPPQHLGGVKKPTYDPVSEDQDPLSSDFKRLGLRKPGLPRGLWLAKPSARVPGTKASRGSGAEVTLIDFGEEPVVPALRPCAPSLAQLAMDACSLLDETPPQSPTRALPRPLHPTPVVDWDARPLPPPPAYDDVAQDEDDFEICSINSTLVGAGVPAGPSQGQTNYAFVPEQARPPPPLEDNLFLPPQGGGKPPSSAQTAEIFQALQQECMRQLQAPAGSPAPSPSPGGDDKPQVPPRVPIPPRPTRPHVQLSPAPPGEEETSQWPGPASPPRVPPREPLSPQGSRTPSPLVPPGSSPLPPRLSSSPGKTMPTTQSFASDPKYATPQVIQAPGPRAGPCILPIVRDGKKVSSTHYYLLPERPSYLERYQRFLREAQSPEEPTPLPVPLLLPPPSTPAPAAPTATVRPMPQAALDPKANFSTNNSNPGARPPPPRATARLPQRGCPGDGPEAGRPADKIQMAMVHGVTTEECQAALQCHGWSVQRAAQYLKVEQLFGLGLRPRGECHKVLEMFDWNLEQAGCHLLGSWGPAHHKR

inhibition [1]	inhibition [2]	inhibition [3]	inhibition [4]	inhibition [5]	inhibition [6]	inhibition [7]	inhibition [8]	inhibition [10]	inhibition [11]	inhibition [12]	inhibition [13]	SMILES	inhibition [9]
< 50%	88%	< 50%	< 50%	< 50%	< 50%	< 50%	< 50%	< 50%	< 50%	< 50%	< 50%	CN1CCN(c2ccc(-c3cnc4c(c3)N(Cc3cc(Cl)ccc3Cl)CCN4)cn2)CC1	< 50%
< 50%	98%	< 50%	< 50%	< 50%	< 50%	< 50%	< 50%	< 50%	< 50%	< 50%	< 50%	CN1CCN(c2ccc(-c3cnc4c(c3)N(Cc3cc(Cl)ccc3C(F)(F)F)CCN4)cn2)CC1	< 50%
–	97.2%	< 50%	< 50%	< 50%	–	< 50%	< 50%	< 50%	–	< 50%	< 50%	COC1CCN(C(=O)c2ccc(-c3cnc4c(c3)N(Cc3cc(Cl)ccc3C(F)(F)F)CCN4)cc2)CC1	< 50%
–	93.2%	< 50%	< 50%	< 50%	–	< 50%	< 50%	< 50%	–	< 50%	< 50%	O=C(c1ccc(-c2cnc3c(c2)N(Cc2cc(Cl)ccc2C(F)(F)F)CCN3)cc1)N1CCCCC1	< 50%
< 50%	99%	< 50%	< 50%	< 50%	70%	< 50%	< 50%	< 50%	< 50%	< 50%	< 50%	FC(F)(F)c1ccc(Cl)cc1CN1CCNc2ncc(-c3ccnc(N4CCNCC4)c3)cc21	< 50%
< 50%	99%	< 50%	< 50%	< 50%	< 50%	< 50%	< 50%	< 50%	< 50%	< 50%	< 50%	CC(=O)N1CCN(c2cc(-c3cnc4c(c3)N(Cc3cc(Cl)ccc3C(F)(F)F)CCN4)ccn2)CC1	< 50%
–	97.4%	< 50%	< 50%	< 50%	–	< 50%	< 50%	< 50%	–	< 50%	< 50%	O=C(O)c1ccc(-c2cnc3c(c2)N(Cc2cc(Cl)ccc2C(F)(F)F)CCN3)cc1	< 50%
–	99.8%	< 50%	< 50%	75.9%	–	< 50%	< 50%	< 50%	–	< 50%	< 50%	O=C(c1ccc(-c2cnc3c(c2)N(Cc2cc(Cl)ccc2C(F)(F)F)CCN3)cc1)N1CCC(N2CCCC2)CC1	< 50%
< 50%	85%	< 50%	< 50%	83%	92%	< 50%	< 50%	< 50%	< 50%	< 50%	< 50%	CN1CCN(c2ccc(-c3cnc4c(c3)N(Cc3c(F)ccc(F)c3Cl)CCN4)cn2)CC1	< 50%
< 50%	79%	< 50%	< 50%	< 50%	70%	< 50%	< 50%	< 50%	< 50%	< 50%	< 50%	CN1CCN(c2ccc(-c3cnc4c(c3)N(Cc3cc(F)ccc3F)CCN4)cn2)CC1	< 50%
